DENV2 CPE rescue = protects cells from dengue virus 2 cytopathic effect; CPE inhibition, % at 9.99 µM; DENV2-infected cells, cytopathic effect rescue, plate reader; 1.7% of 350,000 active; in the data active = CPE inhibition above about 20%, passing the limit was not always enough; tested in BHK-21 cells;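 also: 0% = median of neutral control wells and 100% = median of positive control wells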
Env fusion inh = blocks HIV Env-driven cell-cell fusion. HeLa-JRFL Env/CEM21 cell fusion, luciferase. inhibition, % at 12.3 µM. 1.1% of 360,000 active. AID 651610;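 active = mean replicate inhibition score of at least 50 and every replicate individually at or above 50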;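 also: 0% = plate neutral controls and 100% = maraviroc near 300 nM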
PGC1a acetyl inh = PGC1a acetylation modulation, inhibitor mode; U2OS PGC1a acetylation, AlphaScreen anti-acetyl-lysine; with virally co-expressed GCN5 acetyltransferase; inhibition, % at 15.6 µM; 0.17% of 350,000 active; AID 651687;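 active = every replicate shows inhibition of at least 40%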;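 also: 0% = neutral control wells and 100% = positive control wells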
Ecoli rRNA inh = inhibitors of bacterial rRNA selective over humanized ribosomes; GFP signal change (wild-type ribosome), % (test concentration not listed); AID 720706; E. coli WT GFP vs humanized-ribosome RFP mutants, fluorescence, 24 h; active compounds read low; DMSO median 0, no signal -100; 1.6% of 350,000 active;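 active = significant combined selectivity score with lowered wild-type GFP, culture density cut under 30%, mutant RFP and density less affected; inactive = any of these conditions unmet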
FN deposition inh = fibronectin deposition inhibition; AH1F fibroblasts, Alexa488-fibronectin deposition fluorescence, overnight; inhibition, % at 12.6 µM; 0.086% of 350,000 active; AID 743247;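 active = mean inhibition across replicates of 30% or more, regardless of how many single replicates reach that level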;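 also: positive control wells lacked labelled fibronectin entirely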
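Material: AH1F fibroblasts assembling fluorescent fibronectin matrix; amount: 10000 AH1F cells/well; medium: DMEM, 2% serum; reagent: Alexa488-fibronectin, 24 nM final in well; dosing: single compound dose, delivered by pin transfer; incubation: 1 h adhesion, overnight exposure; detection: fluorescence after three HBSS washes, excitation 485 nm, emission 525 nm; measure: fibronectin deposition inhibition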
PglD DTNB = PglD (C. jejuni) enzyme inhibition; purified PglD enzyme, DTNB colorimetric CoA detection; inhibition, % at 12.5 µM; 0.098% of 360,000 active; AID 602405; in the data active = inhibition above about 16%, passing the limit was not always enough
* hit, by the source's call; ! = not confirmed by another sample; [ ] = dose if it differs, or a comment. In the library only some 3.5% were active in any assay of this set; here they are far more common.

`C[C@@H]1CN([C@@H](C)CO)C(=O)c2cc(NC(=O)CCCCCC(=O)Nc3ccccc3N)ccc2O[C@@H]1CN(C)S(=O)(=O)c1ccc(Cl)cc1` gave DENV2 CPE rescue -1.8, PGC1a acetyl inh -4.6 and Ecoli rRNA inh -9.0.
For COCC#Cc1cnc2c(c1)C(=O)N([C@H](C)CO)C[C@@H](C)[C@H](CN(C)Cc1ccc3c(c1)OCO3)O2 the results were DENV2 CPE rescue 6.1, Env fusion inh -1.6[16.7 µM], PGC1a acetyl inh -1.0, Ecoli rRNA inh 4.8, FN deposition inh -11.5 and PglD DTNB 0.7.
For CC(C)OC(=O)N(C)C[C@@H]1OCc2cn(nn2)CCCC(=O)N([C@@H](C)CO)C[C@H]1C the results were DENV2 CPE rescue 35.9*!, Env fusion inh -6.3, PGC1a acetyl inh 9.0, Ecoli rRNA inh 2.0, FN deposition inh 2.9 and PglD DTNB 3.0.
Screening Cc1ccccc1-n1ncc2c1CC(C)(C)CC2NC(=O)CSc1ccncc1 (stereo not drawn) returned DENV2 CPE rescue 107.8*, Env fusion inh 18.1, PGC1a acetyl inh 1.2, Ecoli rRNA inh -3.8, FN deposition inh 7.3 and PglD DTNB -1.4.
`CCCNC(=O)NC[C@H]1[C@H](c2ccc(C3=CCCCC3)cc2)[C@@H](CO)N1C(C)=O` gave DENV2 CPE rescue 21.6*, PGC1a acetyl inh -0.6, Ecoli rRNA inh 1.2, FN deposition inh 12.7 and PglD DTNB -0.1.
Screening C[C@H]1CN([C@@H](C)CO)C(=O)c2cc(NC(=O)Nc3ccc(C(F)(F)F)cc3)ccc2O[C@@H]1CN(C)C(=O)NC1CCCCC1 returned DENV2 CPE rescue -1.2, PGC1a acetyl inh 8.2, Ecoli rRNA inh 0.0 and PglD DTNB -0.7.
COc1ccc(S(=O)(=O)Nc2ccc3c(c2)C(=O)N([C@H](C)CO)C[C@H](C)[C@H](CN(C)S(C)(=O)=O)OCCCC[C@@H](C)O3)cc1 was read as DENV2 CPE rescue 20.3*, Env fusion inh -3.9[16.7 µM], PGC1a acetyl inh 8.9, Ecoli rRNA inh 0.5 and PglD DTNB 0.9.
CCn1c2ccccc2c2cc(/C=N/NC(=O)c3ccc(O)cc3)ccc21 was read as DENV2 CPE rescue 7.5, Ecoli rRNA inh -4.2 and FN deposition inh 9.1.
CC(=O)Nc1ccc(S(=O)(=O)N2CCC(C(=O)NCc3ccco3)CC2)cc1 was read as DENV2 CPE rescue 1.9, Env fusion inh -25.3, Ecoli rRNA inh 12.8 and FN deposition inh -10.2.
Screening CC1CCN(CCCOc2ccc(Cl)cc2Br)CC1 returned DENV2 CPE rescue 1.8, Env fusion inh -6.2, PGC1a acetyl inh -2.9, Ecoli rRNA inh 10.9, FN deposition inh -10.2 and PglD DTNB 7.5.
`COc1ccc(NC(=O)N(C)C[C@H]2Oc3c(NC(=O)c4cc(C)nn4C)cccc3C(=O)N([C@H](C)CO)C[C@H]2C)cc1` gave DENV2 CPE rescue 0.4, Env fusion inh -6.6[16.7 µM], PGC1a acetyl inh 3.3, Ecoli rRNA inh 1.0 and PglD DTNB -0.1.
COc1ccc(-c2cc(C(F)(F)F)nc(SCc3cccc(C(=O)O)c3)n2)cc1 was read as DENV2 CPE rescue -2.9, PGC1a acetyl inh -6.0, Ecoli rRNA inh -43.3* and PglD DTNB -2.5.
For CC(C)NC(=O)Nc1ccc2c(c1)CC(=O)N([C@@H](C)CO)C[C@@H](C)[C@@H](CN(C)C(=O)Nc1ccc(C(F)(F)F)cc1)O2 the results were DENV2 CPE rescue -13.0, PGC1a acetyl inh -4.6, Ecoli rRNA inh 1.4 and PglD DTNB -3.7.
Cc1c(C(=O)Nc2ccc(C(=O)Nc3ccccc3)cc2)cccc1[N+](=O)[O-] was read as DENV2 CPE rescue 25.9*, Env fusion inh -3.3, PGC1a acetyl inh -6.0, Ecoli rRNA inh 7.2, FN deposition inh 1.0 and PglD DTNB 3.6.
CCN(CCO)c1ccc(N=Nc2cc(C)[nH]n2)cc1 was read as DENV2 CPE rescue -1.2, Env fusion inh 39.5, Ecoli rRNA inh -21.1* and FN deposition inh -3.6.
`CCc1ccc(NC(=O)CCC(=O)N2CCSc3ccccc32)cc1` gave DENV2 CPE rescue -1.6, Env fusion inh -1.3, PGC1a acetyl inh -0.3, Ecoli rRNA inh -21.6, FN deposition inh 10.4 and PglD DTNB 12.5.
`Cc1ccccc1-c1cnn(-c2cccc([N+](=O)[O-])c2)c1N` gave DENV2 CPE rescue 3.3, Env fusion inh 5.4, PGC1a acetyl inh 15.1, Ecoli rRNA inh -46.0* and PglD DTNB -8.1.
`CCN1CCN(CCC(=O)Nc2cccc(OC)c2)CC1` gave Env fusion inh -97.9, PGC1a acetyl inh -10.1, FN deposition inh 0.3 and PglD DTNB 2.0.
Screening O=C(CSc1nc2ccccc2c(=O)n1-c1ccccc1Cl)Nc1cccc(S(=O)(=O)N2CCOCC2)c1 returned DENV2 CPE rescue 63.4*, PGC1a acetyl inh -10.1, Ecoli rRNA inh 4.6, FN deposition inh 6.8 and PglD DTNB -7.6.
`COc1cccc(S(=O)(=O)Nc2ccc3c(c2)[C@@H]2C[C@@H](CC(=O)NCCc4ccccc4)O[C@H](CO)[C@@H]2O3)c1` gave DENV2 CPE rescue 0.2, Env fusion inh -7.3[16.7 µM], PGC1a acetyl inh -0.1, Ecoli rRNA inh -5.5 and PglD DTNB 0.2.
C=CCn1c(C)cc(C(=O)CN2C(=O)c3ccccc3S2(=O)=O)c1C was read as PGC1a acetyl inh 5.9 and PglD DTNB 0.3.
`Cc1nn(Cc2cccc(C(=O)Nc3ccn(Cc4c(F)c(F)cc(F)c4F)n3)c2)c(C)c1[N+](=O)[O-]` gave Env fusion inh 56.3*, PGC1a acetyl inh -24.8, FN deposition inh 4.2 and PglD DTNB -1.7.
For CCN1CCN(CCC(=O)Nc2ccc(Br)c(C)c2)CC1 the results were DENV2 CPE rescue 23.4*, Env fusion inh 2.5, PGC1a acetyl inh 12.1, Ecoli rRNA inh 14.8, FN deposition inh -4.9 and PglD DTNB 6.6.
For O=S(=O)(Nc1ccc(Br)cc1)c1cccc2cccnc12 the results were DENV2 CPE rescue 1.9, Env fusion inh 7.1, Ecoli rRNA inh -25.6* and FN deposition inh 1.2.
`C[C@@H]1CN([C@H](C)CO)C(=O)Cc2cc(NC(=O)NC3CCCCC3)ccc2O[C@H]1CN(C)C(=O)Nc1cccc2ccccc12` gave DENV2 CPE rescue -3.8, Env fusion inh -7.0[16.7 µM], PGC1a acetyl inh -5.0, Ecoli rRNA inh 3.5 and PglD DTNB -4.1.

Bioassay records as filed in PubChem BioAssay.
